# Reference: ChEMBL document CHEMBL1212693, “Dorsomorphin inhibits BMP signals required for embryogenesis and iron metabolism” (Nat Chem Biol, 2008)
# The source made the active and inactive calls. No cut-off for these calls is given here.
# Columns and labels:
# Danio rerio [1] = experiment: Inhibition of iron-dextran conjugate-induced Smad-1 phosphorylation in zebrafish at 23 ug/g, iv after 1 hr relative to control; assay type: functional
# Danio rerio [2] = experiment: Inhibition of iron-dextran conjugate-induced Smad-8 phosphorylation in zebrafish at 23 ug/g, iv after 1 hr relative to control; assay type: functional
# Mus musculus [3] = experiment: Increase in serum iron concentration in C57BL/6 mouse at 10 mg/kg, iv after 24 hrs; assay type: functional
# [4] = Inhibition of Sprague-Dawley rat AMPK assessed as inhibition of [33P]ATP utilization after 30 mins by scintillation counting
# Mus musculus [5] = organism: Mus musculus; experiment: Inhibition of BMPR1-mediated Smad-1 phosphorylation in BMP2-stimulated mouse PASMC at 4 uM treated 30 mins before BMP2 challenge measured after 30 mins by immunoblot analysis
# Summary of the method: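 PASMCs (wild-type or BMPR-II–deficient) were kept 24 h in RPMI with 0.5% FCS, preincubated 30 min with compound or vehicle, then stimulated 30 min with recombinant BMP (10 ng ml−1). Extracts in SDS-lysis buffer were immunoblotted for phospho-SMAD1/5/8, with total SMAD1 and α-tubulin as loading controls. Bands were quantitated by phosphorimager.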
# Mus musculus [6] = organism: Mus musculus; experiment: Inhibition of activin receptor-mediated Smad-2 phosphorylation in activin-stimulated mouse PASMC at => 10 uM treated 30 mins before activin challenge measured after 30 mins by immunoblot analysis
# Summary of the method: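 PASMCs serum-starved 24 h (0.5% FCS RPMI) were pretreated 30 min with compound at 0.1–20 µM or vehicle. They were then stimulated 30 min with recombinant TGF-β1 or activin A. Phospho-SMAD2 was detected by immunoblot of SDS lysates, and phosphorimager quantification was used.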
# Mus musculus [7] = organism: Mus musculus; experiment: Inhibition of BMPR1-mediated Smad-5 phosphorylation in BMP4-stimulated mouse BMPR2 deficient PASMC at 4 uM treated 30 mins before BMP4 challenge measured after 30 mins by immunoblot analysis
# Mus musculus [8] = organism: Mus musculus; experiment: Inhibition of BMPR1-mediated Smad-8 phosphorylation in BMP4-stimulated mouse BMPR2 deficient PASMC at 4 uM treated 30 mins before BMP4 measured after 30 mins by immunoblot analysis
# Mus musculus [9] = organism: Mus musculus; experiment: Inhibition of BMPR1-mediated Smad-5 phosphorylation in BMP7-stimulated mouse BMPR2 deficient PASMC at 4 uM treated 30 mins before BMP7 challenge measured after 30 mins by immunoblot analysis
# Mus musculus [10] = organism: Mus musculus; experiment: Inhibition of ALK3-mediated Smad-5 phosphorylation in BMPR2 deficient mouse PASMC at 10 uM by immunoblot analysis
# Summary of the method: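 BMPR-II–deficient mouse PASMCs (RPMI, 10% FBS) transiently transfected with constitutively active ALK2, ALK3 or ALK6 cDNA, or plasmid-only control. Incubated with or without compound (10 µM). Extracts lysed in SDS buffer, run on SDS-PAGE and immunoblotted for phospho-SMAD1/5/8; quantitated by phosphorimager.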
# Mus musculus [11] = organism: Mus musculus; experiment: Inhibition of ALK6-mediated Id1 promoter activity in BMPR2 deficient mouse PASMC at 10 uM by immunoblot analysis
# Summary of the method: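 BMPR-II–deficient mouse PASMCs at 50% confluence co-transfected with Id1 promoter firefly luciferase (BRE-Luc, 0.3 µg), caALK2, caALK3 or caALK6 (0.6 µg), and pRL-TK Renilla (0.2 µg). Compound (4–10 µM) or vehicle added 1 h after transfection. Activity read as firefly/Renilla ratio by dual luciferase assay; n = 3, mean ± s.d.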
# C2C12 = experiment: Cytotoxicity against mouse C2C12 cells at 4 uM by Cell Titer Glo assay; assay type: cell-based; settings: c2c12, 4 µM
# Summary of the method: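 C2C12 cells seeded at 2,000 cells/well in DMEM with 2% FBS and treated in quadruplicate with BMP ligands plus compound or vehicle. Viability measured by Cell-titer Glo after 5 d culture, using replicate wells treated identically to those for alkaline phosphatase.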
# Danio rerio [12] = organism: Danio rerio; experiment: Inhibition of BMPR1 in zebrafish assessed as penetrance of mild embryonic axis dorsalization at 10 uM treated at 2 to 8 hrs post-fertilization measured at 48 hrs; parameters: scale not given: the % may be the effect or the level left
# Summary of the method: (§1)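 Compound added at the stated times and concentrations. Gross morphology scored visually at up to 48 h.p.f. for dorsalization of the embryonic axis.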
# Danio rerio [13] = organism: Danio rerio; experiment: Inhibition of BMPR1 in zebrafish assessed as severity of embryonic axis dorsalization at 10 uM treated at 2 to 8 hrs post-fertilization measured at 48 hrs; parameters: scale not given: the % may be the effect or the level left
# Danio rerio [14] = organism: Danio rerio; experiment: Inhibition of BMPR1 in zebrafish assessed as penetrance of mild embryonic axis dorsalization at 10 uM treated at 4 to 8 hrs post-fertilization measured at 48 hrs; parameters: scale not given: the % may be the effect or the level left; summary of the method: as §1
# Danio rerio [15] = organism: Danio rerio; experiment: Inhibition of BMPR1 in zebrafish assessed as penetrance of mild embryonic axis dorsalization at 10 uM treated at 6 to 8 hrs post-fertilization measured at 48 hrs; parameters: scale not given: the % may be the effect or the level left; summary of the method: as §1
# Danio rerio [16] = organism: Danio rerio; experiment: Inhibition of BMPR1 in zebrafish assessed as severity of embryonic axis dorsalization at 0.2 uM treated at 3 hrs post-fertilization measured at 48 hrs; parameters: scale not given: the % may be the effect or the level left
# Danio rerio [17] = organism: Danio rerio; experiment: Inhibition of BMPR1 in zebrafish assessed as severity of embryonic axis dorsalization at 0.5 uM treated at 3 hrs post-fertilization measured at 48 hrs; parameters: scale not given: the % may be the effect or the level left
# Danio rerio [18] = organism: Danio rerio; experiment: Inhibition of BMPR1 in zebrafish assessed as penetrance of mild embryonic axis dorsalization at 1 uM treated at 3 hrs post-fertilization measured at 48 hrs; parameters: scale not given: the % may be the effect or the level left; summary of the method: as §1
# Danio rerio [19] = organism: Danio rerio; experiment: Inhibition of BMPR1 in zebrafish assessed as severity of embryonic axis dorsalization at 1 uM treated at 3 hrs post-fertilization measured at 48 hrs; parameters: scale not given: the % may be the effect or the level left
# Danio rerio [20] = organism: Danio rerio; experiment: Inhibition of BMPR1 in zebrafish assessed as penetrance of moderate embryonic axis dorsalization at 5 uM treated at 3 hrs post-fertilization measured at 48 hrs; parameters: scale not given: the % may be the effect or the level left
# Danio rerio [21] = organism: Danio rerio; experiment: Inhibition of AMPK in zebrafish assessed as embryonic axis dorsalization at 10 uM treated at 3 hrs post-fertilization measured at 48 hrs; parameters: scale not given: the % may be the effect or the level left
# Danio rerio [22] = organism: Danio rerio; experiment: Inhibition of BMPR1 in zebrafish assessed as penetrance of normal embryonic axis dorsalization at 10 uM treated continuously from 4 hrs post-fertilization measured after 48 hrs; parameters: scale not given: the % may be the effect or the level left
# Danio rerio [23] = organism: Danio rerio; experiment: Inhibition of BMPR1 in zebrafish assessed as penetrance of normal embryonic axis dorsalization at 10 uM treated continuously from 6 hrs post-fertilization measured at 48 hrs; parameters: scale not given: the % may be the effect or the level left
# Danio rerio [24] = organism: Danio rerio; experiment: Inhibition of BMPR1 in zebrafish assessed as penetrance of moderate embryonic axis dorsalization at 10 uM treated continuously from 6 hrs post-fertilization measured at 48 hrs; parameters: scale not given: the % may be the effect or the level left; summary of the method: as §1
# Danio rerio [25] = organism: Danio rerio; experiment: Inhibition of BMPR1 in zebrafish assessed as severity of embryonic axis dorsalization at 10 uM treated continuously from 6 hrs post-fertilization measured at 48 hrs; parameters: scale not given: the % may be the effect or the level left
# Danio rerio [26] = organism: Danio rerio; experiment: Inhibition of BMPR1 in zebrafish assessed as penetrance of moderate embryonic axis dorsalization at 10 uM treated continuously from 8 hrs post-fertilization measured at 48 hrs; parameters: scale not given: the % may be the effect or the level left
# Danio rerio [27] = organism: Danio rerio; experiment: Inhibition of BMPR1 in zebrafish assessed as penetrance of mild embryonic axis dorsalization at 10 uM treated continuously from 10 hrs post-fertilization measured at 48 hrs; parameters: scale not given: the % may be the effect or the level left; summary of the method: as §1
# Danio rerio [28] = organism: Danio rerio; experiment: Inhibition of BMPR1 in zebrafish assessed as penetrance of normal embryonic axis dorsalization at 10 uM treated at 2 to 4 hrs post-fertilization measured at 48 hrs; parameters: scale not given: the % may be the effect or the level left
smiles,measurement,setting,value
c1cc(-c2cnn3cc(-c4ccc(OCCN5CCCCC5)cc4)cnc23)ccn1 [DORSOMORPHIN],fold change (FC),Danio rerio [1],3
same,fold change (FC),Danio rerio [2],3
same,Activity,Mus musculus [3],60%
same,Ki,[4],10 µM
same,inhibition,Mus musculus [5],Active
same,inhibition,Mus musculus [6],Active
same,inhibition,Mus musculus [7],Active
same,inhibition,Mus musculus [8],Active
same,inhibition,Mus musculus [9],Active
same,inhibition,Mus musculus [10],Active
same,inhibition,Mus musculus [11],Dose-dependent effect
same,Activity,C2C12,Non-toxic
same,Activity,Danio rerio [12],0%
same,Activity,Danio rerio [13],100%
same,Activity,Danio rerio [14],65%
same,Activity,Danio rerio [15],95%
same,Activity,Danio rerio [16],0%
same,Activity,Danio rerio [17],0%
same,Activity,Danio rerio [18],0%
same,Activity,Danio rerio [19],0%
same,Activity,Danio rerio [20],0%
same,Activity,Danio rerio [21],100%
same,Activity,Danio rerio [22],0%
same,Activity,Danio rerio [23],0%
same,Activity,Danio rerio [24],78%
same,Activity,Danio rerio [25],0%
same,Activity,Danio rerio [26],0%
same,Activity,Danio rerio [27],0%
same,Activity,Danio rerio [28],0%
